Experimental data taken from ChEMBL document CHEMBL4414673, “The DESIGNER Approach Helps Decipher the Hypoglycemic Bioactive Principles of Artemisia dracunculus (Russian Tarragon)” (J Nat Prod, 2019).
Activity calls are given as the source filed them. The calls are words filed in the database; no cut-off is given here.

Experiments:
Mus musculus [1] = assay: Effect on insulin signalling in high fat diet-induced obese C57BL/6J mouse assessed as increase in PI3K-P85 expression in skeletal muscle at 100 mg/kg administered via gavage for 2 weeks and measured after 6 hrs post dose by Western blot analysis; format: functional, organism-based
Outline: (§1)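 Male C57BL/6J mice, singly housed, were fed a 60% kcal fat diet from 4 weeks of age for 16 weeks and acclimated to gavage for 2 weeks. They got one gavage dose of 100 or 300 mg/kg in Labrasol vehicle and were euthanized at 6 h. Muscle, liver or gonadal fat was lysed in HEPES/Igepal buffer, and 50 μg protein was immunoblotted with chemiluminescent detection.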

[2] = Toxicity in high fat diet-induced C57BL/6J mouse assessed as upregulation of total AKT expression in adipose tissue at 300 mg/kg administered via gavage for 2 weeks and measured after 6 hrs post dose by Western blot analysis; format: organism-based; details: in vivo, po; outline: as §1
Mus musculus [3] = assay: Hypoglycemic activity in high fat diet-induced obese C57BL/6J mouse assessed as reduction in blood glucose level at 100 to 300 mg/kg […] and measured after 6 hrs post dose; format: functional, organism-based
Outline: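 Obese male C57BL/6J mice (60% kcal fat diet for 16 weeks, gavage-acclimated for 2 weeks) received one oral gavage dose of 100 or 300 mg/kg in Labrasol. Fasting whole-blood glucose was read by glucometer at baseline and hourly. Results are given as mg/dL and % change from baseline at 6 h, mean ± SD versus vehicle.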

Mus musculus [4] = assay: Effect on insulin signalling in high fat diet-induced obese C57BL/6J mouse assessed as increase in AKT phosphorylation at serine […] residue in skeletal muscle at 100 to 300 mg/kg administered via gavage for 2 weeks and measured after 6 hrs post dose by Western blot analysis; format: functional, organism-based; outline: as §1
[5] = molecular target: RAC-alpha serine/threonine-protein kinase (Mus musculus) (UniProt P31750); assay: Activation of insulin signalling in palmitate-induced insulin resistant mouse C2C12 cells assessed as upregulation of AKT phosphorylation at threonine 308 and Ser273 residue at 10 ug/ml by Western blot analysis; format: cell-based
Outline: (§2)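 C2C12 myoblasts were grown in high-glucose (25 mM) DMEM with 10% FBS and differentiated with 2% horse serum, then switched to low-glucose (5 mM) medium. Insulin resistance was induced with palmitate. Myotubes were treated at 10 μg/mL, exposed to insulin for 10 min and harvested. Total and phosphorylated signaling proteins were analysed by Western blot.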

[6] = molecular target: Glycogen synthase kinase-3 alpha/beta (Mus musculus) (UniProt Q9WV60+Q2NL51); assay: Activation of insulin signalling in palmitate-induced insulin resistant mouse C2C12 cells assessed as increase GSK-3 alpha/beta phosphorylation at 10 ug/ml by Western blot analysis; format: cell-based; outline: as §2
Mus musculus [7] = assay: Hypoglycemic activity in high fat diet-induced obese C57BL/6J mouse assessed as increase in C-peptide level at 100 to 300 mg/kg […] and measured after 6 hrs post dose; format: functional, organism-based
Outline: (§3)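 Diet-induced obese male C57BL/6J mice were given one gavage dose (100 or 300 mg/kg, Labrasol vehicle). Fasting plasma insulin and C-peptide (ng/mL) were measured by ELISA 6 h after dosing, as mean ± SD versus vehicle.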

Mus musculus [8] = assay: Effect on insulin signalling in high fat diet-induced obese C57BL/6J mouse assessed as increase in IR-beta phosphorylation at tyrosine 1150 residue at 100 to 300 mg/kg administered via gavage for 2 weeks and measured after 6 hrs post dose by Western blot analysis; format: functional, organism-based; outline: as §1
C2C12 = assay: Activation of insulin signalling in palmitate-induced insulin resistant mouse C2C12 cells assessed as increase in glycogen level at 10 ug/ml; format: functional, cell-based
Outline: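 Palmitate-treated, insulin-resistant C2C12 myotubes (differentiated in 2% horse serum, low-glucose DMEM) were treated at 10 μg/mL and exposed to insulin for 10 min before harvest. Glycogen was measured with a kit assay and expressed as ng released glucose/μg protein.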

Mus musculus [9] = assay: Hypoglycemic activity in high fat diet-induced obese C57BL/6J mouse assessed as increase in insulin level at 300 mg/kg administered via gavage […] and measured after 6 hrs post dose; format: functional, organism-based; outline: as §3
Mus musculus [10] = assay: Effect on insulin signalling in high fat diet-induced obese C57BL/6J mouse assessed as effect on AKT phosphorylation at threonine 308 residue expression in adipose tissue at 100 to 300 mg/kg administered via gavage for 2 weeks and measured after 6 hrs post dose by Western blot analysis; format: functional, organism-based; outline: as §1
Mus musculus [11] = assay: Effect on insulin signalling in high fat diet-induced obese C57BL/6J mouse assessed as effect on AKT phosphorylation at threonine 308 residue expression in liver at 100 to 300 mg/kg administered via gavage for 2 weeks and measured after 6 hrs post dose by Western blot analysis; format: functional, organism-based; outline: as §1
Mus musculus [12] = assay: Effect on insulin signalling in high fat diet-induced C57BL/6J mouse assessed as AKT phosphorylation at Ser […] residue in liver at 100 to 300 mg/kg administered via gavage for 2 weeks and measured after 6 hrs post dose by Western blot analysis; format: functional, organism-based; outline: as §1
[13] = Toxicity in high fat diet-induced obese C57BL/6J mouse assessed as effect on body weight at 100 to 300 mg/kg administered via gavage for 2 weeks and measured after 6 hrs post dose; format: organism-based; details: in vivo, po
Outline: (§4)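 Male C57BL/6J mice on a 60% kcal fat diet from 4 weeks of age were weighed weekly. Body weights at 20 weeks of age are reported for mice randomized to the gavage treatment groups, as mean ± SD versus vehicle.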

Mus musculus [14] = assay: Effect on total IRbeta expression in high fat diet-induced obese C57BL/6J mouse skeletal muscle at 100 to 300 mg/kg administered via gavage for 2 weeks and measured after 6 hrs post dose by Western blot analysis; format: organism-based; details: in vivo, po; outline: as §1
Mus musculus [15] = assay: Effect on insulin signalling in high fat diet-induced C57BL/6J mouse assessed as AKT phosphorylation at Ser […] residue in adipose tissue at 100 to 300 mg/kg administered via gavage for 2 weeks and measured after 6 hrs post dose by Western blot analysis; format: functional, organism-based; outline: as §1
[16] = Toxicity in high fat diet-induced obese C57BL/6J mouse assessed as effect on body weight at 300 mg/kg administered via gavage for 2 weeks and measured after 6 hrs post does; format: organism-based; details: in vivo, po; outline: as §4

Chain of Glycogen synthase kinase-3 alpha/beta (Mus musculus) (Q2NL51 whole entry, looked up): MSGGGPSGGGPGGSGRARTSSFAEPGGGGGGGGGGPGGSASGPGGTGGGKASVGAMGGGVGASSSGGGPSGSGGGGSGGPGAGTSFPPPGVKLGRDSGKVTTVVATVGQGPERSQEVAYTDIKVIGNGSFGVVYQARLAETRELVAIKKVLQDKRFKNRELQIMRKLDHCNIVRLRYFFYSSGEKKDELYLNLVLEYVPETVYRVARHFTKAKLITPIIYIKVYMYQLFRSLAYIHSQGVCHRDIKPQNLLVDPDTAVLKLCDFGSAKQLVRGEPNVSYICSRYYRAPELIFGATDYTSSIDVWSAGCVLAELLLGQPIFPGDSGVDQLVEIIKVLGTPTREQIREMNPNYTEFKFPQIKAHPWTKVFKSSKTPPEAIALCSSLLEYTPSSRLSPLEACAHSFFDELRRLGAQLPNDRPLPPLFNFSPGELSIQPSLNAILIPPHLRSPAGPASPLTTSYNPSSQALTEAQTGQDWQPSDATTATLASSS
Chain of Glycogen synthase kinase-3 alpha/beta (Mus musculus) (Q9WV60 whole entry, looked up): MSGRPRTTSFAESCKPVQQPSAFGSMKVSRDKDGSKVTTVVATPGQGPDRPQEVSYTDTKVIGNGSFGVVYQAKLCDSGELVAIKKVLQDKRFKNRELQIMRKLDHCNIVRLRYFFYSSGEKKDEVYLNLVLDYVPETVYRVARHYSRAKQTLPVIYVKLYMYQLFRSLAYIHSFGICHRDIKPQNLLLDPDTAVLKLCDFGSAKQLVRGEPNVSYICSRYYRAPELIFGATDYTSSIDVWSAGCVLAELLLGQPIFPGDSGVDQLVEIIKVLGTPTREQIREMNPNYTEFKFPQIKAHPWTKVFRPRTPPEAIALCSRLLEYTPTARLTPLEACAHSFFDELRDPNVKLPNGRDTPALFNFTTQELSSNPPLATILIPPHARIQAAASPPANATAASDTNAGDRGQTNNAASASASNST
Chain of RAC-alpha serine/threonine-protein kinase (Mus musculus) (P31750 whole entry): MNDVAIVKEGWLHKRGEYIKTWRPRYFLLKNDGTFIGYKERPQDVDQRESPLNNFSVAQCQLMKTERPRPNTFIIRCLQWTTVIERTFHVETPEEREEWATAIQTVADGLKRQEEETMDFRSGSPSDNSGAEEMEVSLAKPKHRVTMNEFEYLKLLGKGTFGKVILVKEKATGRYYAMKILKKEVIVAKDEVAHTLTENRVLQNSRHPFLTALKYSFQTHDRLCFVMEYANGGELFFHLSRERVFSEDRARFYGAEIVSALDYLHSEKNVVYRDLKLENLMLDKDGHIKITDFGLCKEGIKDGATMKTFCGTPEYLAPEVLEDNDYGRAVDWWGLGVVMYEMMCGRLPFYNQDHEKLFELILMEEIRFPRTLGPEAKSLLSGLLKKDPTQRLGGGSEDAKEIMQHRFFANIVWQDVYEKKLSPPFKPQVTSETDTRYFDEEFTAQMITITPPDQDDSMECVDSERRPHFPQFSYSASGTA

| Activity [5] | Activity [6] | SMILES | Activity (Mus musculus [1]) | Activity [2] | Activity (Mus musculus [3]) | Activity (Mus musculus [4]) | Activity (Mus musculus [7]) | Activity (Mus musculus [8]) | Activity (C2C12) | Activity (Mus musculus [9]) | Activity (Mus musculus [10]) | Activity (Mus musculus [11]) | Activity (Mus musculus [12]) | Activity [13] | Activity (Mus musculus [14]) | Activity (Mus musculus [15]) | Activity [16] |
| --- | --- | --- | --- | --- | --- | --- | --- | --- | --- | --- | --- | --- | --- | --- | --- | --- | --- |
| Active | Active | COc1ccc(CCC(=O)c2ccc(O)cc2O)cc1 | Active | Toxic | Active | Active | Active | inactive | Active | Active | inactive | inactive | Active | Non-Toxic | Non-Toxic | inactive |  |
|  |  | CN(C)C(=N)N=C(N)N [METFORMIN] |  |  |  |  |  |  |  |  |  |  |  |  |  |  | Non-Toxic |
